Calls of active or inactive are those of the source. The calls are words filed in the database; no cut-off is given here.
What was measured:
[1] = Cytotoxicity against human SH-SY5Y cells assessed as cell viability at 1 uM after 48 hrs by MTT assay; type: functional; conditions: read-out: Activity
Summary of the method: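 SH-SY5Y cells in 24-well plates were treated 48 h with 1 μM compound. They were washed in Locke's solution (10 mM HEPES pH 7.6) and given MTT 250 μg/mL for 1 h at 37 °C. Formazan was dissolved in isopropanol/0.1 M HCl and read at 570 nm. Result is % viable cells, 8-12 determinations from 3 experiments.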

[2] = Cytotoxicity against human SH-SY5Y cells assessed as reduction in cell viability after 48 hrs by MTT assay; type: functional, cell-based
Summary of the method: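 SH-SY5Y cells were exposed 48 h across a concentration range, then given MTT 250 μg/mL in Locke's solution for 1 h at 37 °C. Formazan was dissolved in isopropanol/0.1 M HCl and absorbance read at 570 nm. IC50 was taken from concentration-response curves; 8-12 determinations from 3 experiments.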

[3] = Cell cycle arrest in human SH-SY5Y cells assessed as accumulation at G2/M phase at IC50 after 16 hrs by flow cytometry (reference value: 18.5 %); type: functional, cell-based
Summary of the method: (§1)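 SH-SY5Y neuroblastoma cells were kept in 50% DMEM/50% F-12 with 10% FBS and 2 mM L-glutamine. Cells were exposed 16 h to vehicle or compound, washed in PBS and fixed in 70% EtOH at -20 °C. They were then treated with RNAse 100 μg/mL for 1 h at 37 °C and stained with 25 μg/mL propidium iodide plus 5 mM EDTA for 30 min at 4 °C in the dark. DNA content was read by flow cytometry; 3 experiments.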

[4] = Cell cycle arrest in human SH-SY5Y cells assessed as accumulation at S phase at IC50 after 16 hrs by flow cytometry (reference value: 10.6 %); type: functional, cell-based; summary of the method: as §1
[5] = Cell cycle arrest in human SH-SY5Y cells assessed as accumulation at G0G1 phase at IC50 after 16 hrs by flow cytometry (reference value: 70.2 %); type: functional, cell-based; summary of the method: as §1
[6] = Cell cycle arrest in human SH-SY5Y cells assessed as accumulation at G0G1 phase at 3 times IC50 after 16 hrs by flow cytometry (reference value: 70.2 %); type: functional, cell-based; summary of the method: as §1
[7] = Cell cycle arrest in human SH-SY5Y cells assessed as accumulation at S phase at 3 times IC50 after 16 hrs by flow cytometry (reference value: 10.6 %); type: functional, cell-based; summary of the method: as §1
[8] = Cell cycle arrest in human SH-SY5Y cells assessed as accumulation at G2/M phase at 3 times IC50 after 16 hrs by flow cytometry (reference value: 18.5 %); type: functional, cell-based; summary of the method: as §1
[9] = Metabolic stability in human liver microsomes assessed as peak area after 60 mins by LC-UV analysis; type: ADME; conditions: read-out: Stability
Summary of the method: (§2)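 Human liver microsomes were incubated with compound alone, with NADPH, with NADPH+GSH (60 min; phase I), or with UDPGA (30 min; phase II). Extracts were analysed by LC-UV, and remaining substrate is reported as peak area % relative to controls without microsomes.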

[10] = Metabolic stability in human liver microsomes assessed as peak area after 60 mins by LC-UV analysis in presence of NADPH; type: ADME; conditions: read-out: Stability; summary of the method: as §2
[11] = Metabolic stability in human liver microsomes assessed as peak area after 60 mins by LC-UV analysis in presence of NADPH and GSH; type: ADME; conditions: read-out: Stability; summary of the method: as §2
[12] = Metabolic stability in human liver microsomes assessed as peak area after 30 mins by LC-UV analysis in presence of NADPH and UDPGA; type: ADME; conditions: read-out: Stability; summary of the method: as §2
Tubulin (Homo sapiens) [13] = target: T1, Tubulin (Homo sapiens) (UniProt P68371+Q9H4B7+P0DPH7+P68366+Q13509+Q71U36+P04350+Q3ZCM7+P07437+P68363+Q9BQE3+Q6PEY2+Q13885+Q9BVA1+Q9BUF5); experiment: Inhibition of tubulin polymerization in human SH-SY5Y cells at 3 times IC50 after 16 hrs by Western blot analysis; type: cell-based
Tubulin (Homo sapiens) [14] = target: T1, Tubulin (Homo sapiens); experiment: Inhibition of tubulin polymerization in human SH-SY5Y cells at 1 to 3 times IC50 after 16 hrs by immunocytochemistry; type: cell-based
Tubulin (Homo sapiens) [15] = target: T1, Tubulin (Homo sapiens); experiment: (§3) Inhibition of tubulin (unknown origin) polymerization by fluorescence assay; type: protein-complex assay
Summary of the method: (§4)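 Fluorescence-based kit assay. Tubulin was taken up in ice-cold buffer (80 mM PIPES, 2 mM MgCl2, 0.5 mM EGTA, 1 mM GTP, 20% glycerol) and added to wells containing compound or vehicle.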

Tubulin = experiment: as §3; type: protein-complex assay, Homo sapiens; summary of the method: as §4
Tubulin (Homo sapiens) [16] = target: T1, Tubulin (Homo sapiens); experiment: Displacement of [3H]colchicine from tubulin (unknown origin) at 1 uM after 30 mins by beta-counting; type: protein-complex assay
Summary of the method: (§5)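 It was preincubated 30 min at 37 °C with test compound at 1 or 10 μM, then given 0.2 μCi [3H]colchicine for 1 h at 37 °C. Samples were stopped with ice-cold water, filtered on nitrocellulose and counted by β-counter. Results are % inhibition, ≥7 replicates from 3 experiments.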

Tubulin (Homo sapiens) [17] = target: T1, Tubulin (Homo sapiens); experiment: Displacement of [3H]colchicine from tubulin (unknown origin) at 10 uM after 30 mins by beta-counting; type: protein-complex assay; summary of the method: as §5

## COc1cc(C2=NCC(=O)N3COc4c(OC)ccc2c43)cc(OC)c1OC
[1]
  viability at 1 µM: 95.2%

## COc1ccc2c(c1)C(c1cc(OC)c(OC)c(OC)c1)=NCC(=O)N2
[1]
  viability at 1 µM: 33.9%
[2]
  IC50: 0.256 µM

## COc1cc2c(cc1O)C(c1cc(OC)c(OC)c(OC)c1)=NCC(=O)N2
[1]
  viability at 1 µM: 64.8%
[2]
  IC50: 0.415 µM

## COc1ccc2c(c1)N(C)C(=O)CN=C2c1cc(OC)c(OC)c(OC)c1
[1]
  viability at 1 µM: 32.9%
[2]
  IC50: 0.28 µM

## COc1cc(C2=NCC(=O)Nc3c2ccc(OC)c3OC)cc(OC)c1OC
[1]
  viability at 1 µM: 46.8%
[2]
  IC50: 0.0903 µM

## COc1cc(C2=NCC(=O)N(C)c3cc4c(cc32)OCO4)cc(OC)c1OC
[1]
  viability at 1 µM: 46.4%

## COc1ccc(/C=C\c2cc(OC)c(OC)c(OC)c2)cc1O [COMBRETASTATIN A4]
[1]
  viability at 1 µM: 33.4%
[2]
  IC50: 0.0027 µM
[3]
  Activity: 38.4%
[4]
  Activity: 10%
[5]
  Activity: 51.1%
[6]
  Activity: 52.7%
[7]
  Activity: 11.4%
[8]
  Activity: 35.4%
[9]
  remaining at 1 h: 100%
[10]
  remaining at 1 h: 75%
[11]
  remaining at 1 h: 67%
[12]
  remaining at 0.5 h: 39%

## COc1ccc2c(c1)NC(=O)CN=C2c1cc(OC)c(OC)c(OC)c1
[1]
  viability at 1 µM: 24.7%
[2]
  IC50: 0.0251 µM
Tubulin (Homo sapiens) [13]
  inhibition: Active
Tubulin (Homo sapiens) [14]
  inhibition: Active
Tubulin (Homo sapiens) [15]
  inhibition: Dose-dependent effect
Tubulin
  IC50: 9 µM
[3]
  Activity: 34.6%
[4]
  Activity: 2.1%
[5]
  Activity: 45.5%
[6]
  Activity: 45.5%
[7]
  Activity: 19.3%
[8]
  Activity: 35%

## COc1ccc2c(c1)C(c1cc(OC)c(OC)c(OC)c1)=NCC(=O)N2C
[1]
  viability at 1 µM: 44.4%
[2]
  IC50: 0.862 µM

## COc1cc2c(cc1OC)N(C)C(=O)CN=C2c1cc(OC)c(OC)c(OC)c1
[1]
  viability at 1 µM: 105%

## COc1cc(C2=NCC(=O)Nc3cc4c(cc32)OCO4)cc(OC)c1OC
[1]
  viability at 1 µM: 35.1%
[2]
  IC50: 0.071 µM
Tubulin (Homo sapiens) [13]
  inhibition: Active
Tubulin (Homo sapiens) [14]
  inhibition: Active
Tubulin (Homo sapiens) [15]
  inhibition: Dose-dependent effect
Tubulin
  IC50: 13.6 µM
[3]
  Activity: 38.1%
[4]
  Activity: 12.6%
[5]
  Activity: 49.1%
[6]
  Activity: 49.3%
[7]
  Activity: 12.6%
[8]
  Activity: 37.7%

## COc1ccc2c(c1O)NC(=O)CN=C2c1cc(OC)c(OC)c(OC)c1
[1]
  viability at 1 µM: 27.5%
[2]
  IC50: 0.0039 µM
Tubulin (Homo sapiens) [13]
  inhibition: Active
Tubulin (Homo sapiens) [14]
  inhibition: Active
Tubulin
  IC50: 1.3 µM
[3]
  Activity: 33%
[4]
  Activity: 18.9%
Tubulin (Homo sapiens) [16]
  inhibition: 48%
Tubulin (Homo sapiens) [17]
  inhibition: 80%
[5]
  Activity: 48%
[6]
  Activity: 47.5%
[7]
  Activity: 17.9%
[8]
  Activity: 34.4%
[9]
  remaining at 1 h: 95%
[10]
  remaining at 1 h: 96%
[11]
  remaining at 1 h: 97%
[12]
  remaining at 0.5 h: 92%

## COc1cc2c(cc1OC)C(c1cc(OC)c(OC)c(OC)c1)=NCC(=O)N2
[1]
  viability at 1 µM: 102%

## COc1cc(C2=NCC(=O)N(C)c3c2ccc(OC)c3OC)cc(OC)c1OC
[1]
  viability at 1 µM: 76.4%
